The values below come from ChEMBL document CHEMBL1671674, “Induction of multidrug resistance mechanism in Escherichia coli biofilms by interplay between tetracycline and ampicillin resistance genes” (2009).

For assay [1], the system named is Escherichia coli. Description: Antibacterial activity against Escherichia coli MG1655 harboring plasmid pBR322 carrying blaTEM-1 and tetA(C) genes grown as planktonic cells after 24 hrs by agar dilution method. Particulars: K-12 substr. MG1655, 24 h.
Assay [2] concerns Escherichia coli. Description: Antibacterial activity against Escherichia coli MG1655 grown as planktonic cells harboring plasmid pBR322 carrying blaTEM-1 and tetA(C) genes assessed as reduction in bacterial biofilms formation. It is filed as functional. The following applies: K-12 substr. MG1655.
Assay [3] concerns Escherichia coli. Description: Antibacterial activity against Escherichia coli MG1655 grown as biofilms harboring plasmid pBR322 carrying blaTEM-1 and tetA(C) genes after 24 hrs by agar dilution method. It is filed as functional. An outline of the steps: (§1)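 Biofilm MIC: cultures diluted to OD600 0.1 in LB, grown in PVC 96-well plates 24 h at 37°C without shaking; antibiotic added directly without washing as 10-fold dilutions, then 24 h more.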

Assay [4] relates to Escherichia coli. Description: Antibacterial activity against Escherichia coli OCL62 grown as biofilms after 24 hrs by agar dilution method. The format is functional. The following applies: OCL62, 24 h. An outline of the steps:
as §1

Assay [5] deals with Escherichia coli. The experiment in a line: Antibacterial activity against Escherichia coli MG1655 grown as biofilms after 24 hrs by agar dilution method. The format is functional. Particulars: K-12 substr. MG1655, 24 h. In outline: as §1
Assay [6] relates to Escherichia coli. Description: Antibacterial activity against Escherichia coli MG1655 harboring grown as biofilms plasmid pBR322 carrying blaTEM-1 and tetA(C) genes assessed as decrease in bacterial biofilms formation at 5 ug/ml by GFP assay. It is filed as functional. Particulars: K-12 substr. MG1655.
The subject of assay [7] is Escherichia coli. The experiment in a line: Antibacterial activity against Escherichia coli MG1655 grown as biofilms harboring plasmid pBR322 carrying blaTEM-1 and tetA(C) genes assessed as reduction in bacterial biofilms formation. Particulars: K-12 substr. MG1655. It is filed as functional. An outline of the steps:
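Biofilms grown in LB on PVC 96-well plates (inoculum OD600 0.1, 24 h, 37°C, static), then antibiotic added as 10-fold dilutions for 24 h. Eight replicates per condition, four independent experiments.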

Assay [8] relates to Escherichia coli. Description: Antibacterial activity against Escherichia coli OCL62 harboring plasmid pBR322 carrying blaTEM-1 and tetA(C) genes grown as planktonic cells after 24 hrs by broth microdilution method. Particulars: OCL62, 24 h.
For assay [9], the system named is Escherichia coli. Description: Antibacterial activity against Escherichia coli OCL62 grown as biofilms harboring plasmid pBR322 carrying blaTEM-1 and tetA(C) genes after 24 hrs by crystal violet staining method. Particulars: OCL62, 24 h.
Assay [10] relates to Escherichia coli. The experiment in a line: Antibacterial activity against Escherichia coli OCL62 grown as planktonic cells after 24 hrs by agar dilution method. Particulars: OCL62, 24 h. The format is functional.
The test system of assay [11] is Escherichia coli. Description: Antibacterial activity against Escherichia coli MG1655 grown as planktonic cells after 24 hrs by agar dilution method. The following applies: K-12 substr. MG1655, 24 h. The format is functional.
Assay [12] concerns Escherichia coli. The experiment in a line: Antibacterial activity against Escherichia coli MG1655 grown as biofilms assessed as inhibition of bacterial biofilms formation at 5 to 500 ug/ml. The following applies: K-12 substr. MG1655. The format is functional. An outline of the steps:
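MG1655 biofilms grown in LB in PVC 96-well plates from early-stationary cultures diluted to OD600 0.1, static 24 h at 37°C. Antibiotic added unwashed as 10-fold dilutions (0.0000005–500 μg/ml) for another 24 h.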

Values after ≈ are worked out from the molar mass of the structure shown. Active and inactive are the calls of the source. No cut-off for these calls is given here. Bounds are passed on as bounds.

Consider `CC1(C)S[C@@H]2[C@H](NC(=O)[C@H](N)c3ccccc3)C(=O)N2[C@H]1C(=O)O` [AMPICILLIN], for which the MIC is 500 µg/mL (≈ 1430 µM) in the assay with Escherichia coli [1]; 5 µg/mL (≈ 14.3 µM) against Escherichia coli [3] (K-12 substr. MG1655, 24 h); 5 µg/mL (≈ 14.3 µM) in the assay on Escherichia coli [4]; 5 µg/mL (≈ 14.3 µM) with Escherichia coli [5]; 5 µg/mL (≈ 14.3 µM) with Escherichia coli [8]; 50 µg/mL (≈ 143 µM) against Escherichia coli [9]. Besides, the results for the MIC in the assay with Escherichia coli [10] and against Escherichia coli [11] were 5 µg/mL (≈ 14.3 µM) and 0.5 µg/mL (≈ 1.43 µM), respectively. Further, the inhibition entry with Escherichia coli [2] is “inactive”. Also, the inhibition result in the assay on Escherichia coli [6] and with Escherichia coli [7] was “Active” throughout. Moreover, the result in the assay with Escherichia coli [12] was Active.
`O=C(N[C@H](CO)[C@H](O)c1ccc([N+](=O)[O-])cc1)C(Cl)Cl` [CHLORAMPHENICOL]: the MIC is 0.5 µg/mL (≈ 1.55 µM) against Escherichia coli [1] and 5 µg/mL (≈ 15.5 µM) against Escherichia coli [3] (K-12 substr. MG1655, 24 h).
`CC[C@H]1OC(=O)[C@H](C)[C@@H](O[C@H]2C[C@@](C)(OC)[C@@H](O)[C@H](C)O2)[C@H](C)[C@@H](O[C@@H]2O[C@H](C)C[C@H](N(C)C)[C@H]2O)[C@](C)(O)C[C@@H](C)C(=O)[C@H](C)[C@@H](O)[C@]1(C)O` [ERYTHROMYCIN]: the MIC turned out to be 0.5 µg/mL (≈ 0.681 µM) with Escherichia coli [1] and 5 µg/mL (≈ 6.81 µM) against Escherichia coli [3] (K-12 substr. MG1655, 24 h).
In the case of `NC[C@H]1O[C@H](O[C@H]2[C@H](O)[C@@H](O[C@H]3O[C@H](CO)[C@@H](O)[C@H](N)[C@H]3O)[C@H](N)C[C@@H]2N)[C@H](O)[C@@H](O)[C@@H]1O` [KANAMYCIN], in the assay on Escherichia coli [3] (K-12 substr. MG1655, 24 h), the MIC amounted to 0.5 µg/mL (≈ 1.03 µM).
Take `CC1(C)S[C@@H]2[C@H](NC(=O)Cc3ccccc3)C(=O)N2[C@H]1C(=O)O` [PENICILLIN G]: the MIC amounted to 5 µg/mL (≈ 15 µM) with Escherichia coli [1] and 0.5 µg/mL (≈ 1.5 µM) against Escherichia coli [3] (K-12 substr. MG1655, 24 h).
In the case of `CN(C)[C@@H]1C(O)=C(C(N)=O)C(=O)[C@@]2(O)C(O)=C3C(=O)c4c(O)cccc4[C@@](C)(O)[C@H]3C[C@@H]12` [TETRACYCLINE], the MIC in the assay with Escherichia coli [1] was 500 µg/mL (≈ 1130 µM); against Escherichia coli [3] (K-12 substr. MG1655, 24 h), over 500 µg/mL; with Escherichia coli [5], 500 µg/mL (≈ 1130 µM); in the assay with Escherichia coli [11] it was 0.5 µg/mL (≈ 1.13 µM). For the same compound, in the assay on Escherichia coli [6], the inhibition entry was “Active”. For the same compound, the outcome with Escherichia coli [12] was Active.
Consider GENTAMICIN, for which, in the assay with Escherichia coli [3] (K-12 substr. MG1655), the MIC is 0.005 µg/mL.
